{
  "source": "ChEMBL document CHEMBL5696442",
  "about": "“Discovery of type II inhibitors of TGFβ-activated kinase 1 (TAK1) and mitogen-activated protein kinase kinase kinase kinase 2 (MAP4K2)” (J Med Chem, 2015)",
  "key": {"[1]": {"target": "Cyclin-dependent kinase 18 (Homo sapiens) (UniProt Q07002)", "test": "Inhibition of PCTK3 (unknown origin) at 1 uM by Ambit Kinomescan binding assay relative to control", "in_short": "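In vitro ATP-site competition binding assay against a panel of over 420 kinases (KinomeScan), with compound tested at 10 or 1 μM.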"}, "[2]": {"target": "T1, Inhibitor of nuclear factor kappa-B kinase subunit beta (Homo sapiens) (UniProt O14920)", "T1 sequence (whole entry)": "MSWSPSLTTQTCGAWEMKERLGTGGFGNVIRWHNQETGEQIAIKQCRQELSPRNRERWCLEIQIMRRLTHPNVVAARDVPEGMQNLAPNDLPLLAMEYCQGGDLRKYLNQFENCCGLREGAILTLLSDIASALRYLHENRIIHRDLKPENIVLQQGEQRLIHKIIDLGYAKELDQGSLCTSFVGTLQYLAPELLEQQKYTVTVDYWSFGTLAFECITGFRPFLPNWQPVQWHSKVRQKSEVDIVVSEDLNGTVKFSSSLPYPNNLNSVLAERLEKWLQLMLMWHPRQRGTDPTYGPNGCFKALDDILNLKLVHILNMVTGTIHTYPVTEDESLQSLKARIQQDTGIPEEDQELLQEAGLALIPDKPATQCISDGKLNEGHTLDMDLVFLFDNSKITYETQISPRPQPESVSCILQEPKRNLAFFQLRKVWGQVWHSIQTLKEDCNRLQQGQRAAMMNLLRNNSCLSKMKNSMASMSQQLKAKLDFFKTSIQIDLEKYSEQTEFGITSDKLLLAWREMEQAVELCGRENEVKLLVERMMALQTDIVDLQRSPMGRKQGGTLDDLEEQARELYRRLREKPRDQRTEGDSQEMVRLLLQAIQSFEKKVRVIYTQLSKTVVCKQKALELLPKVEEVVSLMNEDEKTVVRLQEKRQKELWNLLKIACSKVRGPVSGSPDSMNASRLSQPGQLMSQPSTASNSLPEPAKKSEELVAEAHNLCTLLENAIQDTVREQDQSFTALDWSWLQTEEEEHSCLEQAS", "test": "Inhibition of IKKb Lys2 labeling site in human A-375 cells at 5 uM by KiNativ Profiling analysis relative to control", "type": "cell-based"}, "[3]": {"target": "Mitogen-activated protein kinase kinase kinase kinase 3 (Homo sapiens) (UniProt Q8IVH8)", "sequence (Q8IVH8 whole entry)": "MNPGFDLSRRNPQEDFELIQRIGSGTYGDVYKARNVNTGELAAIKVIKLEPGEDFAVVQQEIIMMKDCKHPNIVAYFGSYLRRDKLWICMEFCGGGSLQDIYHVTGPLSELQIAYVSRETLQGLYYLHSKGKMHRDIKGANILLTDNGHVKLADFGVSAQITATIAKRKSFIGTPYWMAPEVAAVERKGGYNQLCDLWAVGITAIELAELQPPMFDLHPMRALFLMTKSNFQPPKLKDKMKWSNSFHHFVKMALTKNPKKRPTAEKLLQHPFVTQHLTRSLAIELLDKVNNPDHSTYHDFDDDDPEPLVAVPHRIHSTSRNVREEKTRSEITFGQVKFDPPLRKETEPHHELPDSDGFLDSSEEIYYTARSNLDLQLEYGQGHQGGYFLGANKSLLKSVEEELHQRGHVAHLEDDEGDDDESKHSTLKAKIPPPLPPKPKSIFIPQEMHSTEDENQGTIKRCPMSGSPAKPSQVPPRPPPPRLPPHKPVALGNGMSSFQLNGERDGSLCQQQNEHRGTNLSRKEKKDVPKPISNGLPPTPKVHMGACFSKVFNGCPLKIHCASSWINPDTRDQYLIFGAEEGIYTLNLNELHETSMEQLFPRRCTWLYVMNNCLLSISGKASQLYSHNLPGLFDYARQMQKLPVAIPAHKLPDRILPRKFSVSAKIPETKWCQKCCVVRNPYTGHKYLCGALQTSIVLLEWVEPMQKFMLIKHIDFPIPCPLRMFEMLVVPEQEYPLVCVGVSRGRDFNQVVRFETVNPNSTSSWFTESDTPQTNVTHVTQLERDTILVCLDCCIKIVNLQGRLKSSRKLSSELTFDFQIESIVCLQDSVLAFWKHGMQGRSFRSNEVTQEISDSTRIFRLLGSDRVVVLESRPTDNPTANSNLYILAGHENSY", "test": "Inhibition of MAP4K3 (unknown origin) at 1 uM by Ambit Kinomescan binding assay relative to control"}, "[4]": {"target": "Serine/threonine-protein kinase VRK2 (Homo sapiens) (UniProt Q86Y07)", "test": "Inhibition of VRK2 Lys2 labeling site in human A-375 cells at 0.05 uM by KiNativ Profiling analysis relative to control", "type": "cell-based"}, "[5]": {"target": "Tyrosine-protein kinase HCK (Homo sapiens) (UniProt P08631)", "test": "Inhibition of HCK (unknown origin) at 1 uM by Ambit Kinomescan binding assay relative to control; values are per cent of control"}, "[6]": {"target": "Dual specificity mitogen-activated protein kinase kinase 1 (Homo sapiens) (UniProt Q02750)", "sequence (Q02750 whole entry)": "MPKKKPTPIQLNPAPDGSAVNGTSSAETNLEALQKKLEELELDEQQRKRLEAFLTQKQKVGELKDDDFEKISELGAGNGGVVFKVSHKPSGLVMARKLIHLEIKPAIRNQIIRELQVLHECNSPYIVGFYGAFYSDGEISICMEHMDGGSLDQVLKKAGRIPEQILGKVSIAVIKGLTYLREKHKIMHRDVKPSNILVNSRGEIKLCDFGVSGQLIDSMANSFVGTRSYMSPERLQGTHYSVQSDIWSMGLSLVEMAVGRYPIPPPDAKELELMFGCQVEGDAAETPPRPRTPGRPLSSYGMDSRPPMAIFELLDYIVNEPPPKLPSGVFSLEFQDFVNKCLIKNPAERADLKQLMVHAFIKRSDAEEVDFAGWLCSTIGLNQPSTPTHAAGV", "test": "Inhibition of MAP2K1 Lys2 labeling site harbouring IMHRDVKPSNILVNSR in human A-375 cells at 5 uM by KiNativ Profiling analysis relative to control", "type": "cell-based"}, "[7]": {"target": "Tyrosine-protein kinase ABL2 (Homo sapiens, UniProt P42684)", "sequence (P42684 whole entry)": "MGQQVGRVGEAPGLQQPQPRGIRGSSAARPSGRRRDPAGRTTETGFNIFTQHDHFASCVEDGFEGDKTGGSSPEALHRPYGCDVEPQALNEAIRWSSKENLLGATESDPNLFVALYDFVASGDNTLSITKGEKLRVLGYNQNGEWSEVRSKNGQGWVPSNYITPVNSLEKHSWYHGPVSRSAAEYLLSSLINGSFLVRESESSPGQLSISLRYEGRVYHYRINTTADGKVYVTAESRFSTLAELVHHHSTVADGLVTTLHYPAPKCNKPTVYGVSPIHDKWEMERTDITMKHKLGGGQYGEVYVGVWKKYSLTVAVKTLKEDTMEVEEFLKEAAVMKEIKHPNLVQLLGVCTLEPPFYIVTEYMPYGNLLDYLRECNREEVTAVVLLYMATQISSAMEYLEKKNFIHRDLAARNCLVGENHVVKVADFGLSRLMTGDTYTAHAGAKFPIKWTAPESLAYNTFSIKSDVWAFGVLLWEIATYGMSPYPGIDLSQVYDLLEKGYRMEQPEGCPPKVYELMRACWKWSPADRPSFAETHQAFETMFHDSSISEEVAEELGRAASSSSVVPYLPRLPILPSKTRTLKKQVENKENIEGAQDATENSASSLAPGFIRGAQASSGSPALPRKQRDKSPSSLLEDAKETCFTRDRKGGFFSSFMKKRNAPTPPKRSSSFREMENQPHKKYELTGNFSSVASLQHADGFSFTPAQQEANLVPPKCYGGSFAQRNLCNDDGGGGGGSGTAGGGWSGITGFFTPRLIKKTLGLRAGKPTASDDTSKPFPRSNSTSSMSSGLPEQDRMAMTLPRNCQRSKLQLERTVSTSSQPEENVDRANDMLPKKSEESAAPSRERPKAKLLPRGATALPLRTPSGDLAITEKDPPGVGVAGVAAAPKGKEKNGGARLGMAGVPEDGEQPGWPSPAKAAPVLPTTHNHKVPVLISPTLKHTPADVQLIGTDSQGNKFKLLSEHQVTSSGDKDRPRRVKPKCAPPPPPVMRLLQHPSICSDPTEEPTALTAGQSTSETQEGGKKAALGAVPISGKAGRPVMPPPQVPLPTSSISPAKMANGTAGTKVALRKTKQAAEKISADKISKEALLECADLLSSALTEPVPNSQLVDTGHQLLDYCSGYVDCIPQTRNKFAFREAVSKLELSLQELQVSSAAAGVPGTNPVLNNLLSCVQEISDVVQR", "test": "Inhibition of ARG Lys1 labeling site in human A-375 cells at 0.05 uM by KiNativ Profiling analysis relative to control", "type": "cell-based"}, "[8]": {"target": "Serine/threonine-protein kinase B-raf (Homo sapiens, UniProt P15056)", "test": "Inhibition of BRAF K2 labeling site in human Huh-7 cells at 10 uM by KiNativ Profiling analysis relative to control", "type": "cell-based"}, "[9]": {"target": "Tyrosine-protein kinase Fer (Homo sapiens, UniProt P16591)", "test": "Inhibition of FER K1 labeling site in human Huh-7 cells at 1 uM by KiNativ Profiling analysis relative to control", "type": "cell-based"}, "[10]": {"target": "Serine/threonine-protein kinase 16 (Homo sapiens) (UniProt O75716)", "sequence (O75716 whole entry)": "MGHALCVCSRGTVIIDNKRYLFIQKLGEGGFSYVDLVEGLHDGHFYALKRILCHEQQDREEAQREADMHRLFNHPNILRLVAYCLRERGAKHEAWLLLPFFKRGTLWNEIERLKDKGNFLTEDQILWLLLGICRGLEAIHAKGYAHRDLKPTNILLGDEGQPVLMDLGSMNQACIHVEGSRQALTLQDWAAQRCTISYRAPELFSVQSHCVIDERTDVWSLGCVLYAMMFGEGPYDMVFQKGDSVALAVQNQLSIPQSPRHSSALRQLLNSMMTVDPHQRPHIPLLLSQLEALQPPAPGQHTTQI", "test": "Inhibition of STK16 (unknown origin) at 10 uM by Ambit Kinomescan binding assay"}, "[11]": {"target": "Cyclin-dependent kinase 5 (Homo sapiens) (UniProt Q00535)", "test": "Inhibition of CDK5 Lys1 labeling site in human A-375 cells at 0.05 uM by KiNativ Profiling analysis relative to control", "type": "cell-based"}, "[12]": {"target": "Activated CDC42 kinase 1 (Homo sapiens) (UniProt Q07912)", "test": "Inhibition of TNK2 (unknown origin) at 10 uM by Ambit Kinomescan binding assay"}, "[13]": {"test": "Inhibition of PKD1/2 K2 labeling site in human Huh-7 cells at 1 uM by KiNativ Profiling analysis relative to control", "details": "condition cancer"}, "[14]": {"target": "TRAF2 and NCK-interacting protein kinase (Homo sapiens) (UniProt Q9UKE5)", "test": "Inhibition of ZC2/TNIK K2 labeling site in human Huh-7 cells at 1 uM by KiNativ Profiling analysis relative to control", "type": "cell-based"}, "[15]": {"target": "DNA-PK/Ku70/Ku85 (Homo sapiens) (UniProt P78527+P12956+P13010)", "test": "Inhibition of DNAPK ATP labeling site harbouring KGGSWIQEINVAEKNWYPR in human Huh-7 cells at 1 uM by KiNativ Profiling analysis relative to control", "type": "cell-based"}, "[16]": {"target": "T2, Aurora kinase C (Homo sapiens) (UniProt Q9UQB9)", "T2 sequence (whole entry)": "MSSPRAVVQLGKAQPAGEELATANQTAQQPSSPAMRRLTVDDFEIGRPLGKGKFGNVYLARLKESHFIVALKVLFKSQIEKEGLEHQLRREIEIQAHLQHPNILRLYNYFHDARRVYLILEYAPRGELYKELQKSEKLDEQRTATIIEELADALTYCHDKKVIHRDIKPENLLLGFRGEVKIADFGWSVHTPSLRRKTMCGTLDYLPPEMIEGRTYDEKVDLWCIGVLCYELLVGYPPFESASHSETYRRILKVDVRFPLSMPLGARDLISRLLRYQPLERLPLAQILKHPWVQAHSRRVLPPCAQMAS", "test": "Inhibition of AurC ATP labeling site in human Huh-7 cell lysate at 1 uM by KiNativ Profiling analysis relative to control", "type": "subcellular"}, "[17]": {"target": "Calcium/calmodulin-dependent protein kinase type II subunit gamma (Homo sapiens) (UniProt Q13555)", "test": "Inhibition of CaMK2g Lys2 labeling site in human Huh-7 cells at 1 uM by KiNativ Profiling analysis relative to control", "type": "cell-based"}, "[18]": {"target": "Serine/threonine-protein kinase WNK3 (Homo sapiens) (UniProt Q9BYP7)", "sequence (Q9BYP7 whole entry)": "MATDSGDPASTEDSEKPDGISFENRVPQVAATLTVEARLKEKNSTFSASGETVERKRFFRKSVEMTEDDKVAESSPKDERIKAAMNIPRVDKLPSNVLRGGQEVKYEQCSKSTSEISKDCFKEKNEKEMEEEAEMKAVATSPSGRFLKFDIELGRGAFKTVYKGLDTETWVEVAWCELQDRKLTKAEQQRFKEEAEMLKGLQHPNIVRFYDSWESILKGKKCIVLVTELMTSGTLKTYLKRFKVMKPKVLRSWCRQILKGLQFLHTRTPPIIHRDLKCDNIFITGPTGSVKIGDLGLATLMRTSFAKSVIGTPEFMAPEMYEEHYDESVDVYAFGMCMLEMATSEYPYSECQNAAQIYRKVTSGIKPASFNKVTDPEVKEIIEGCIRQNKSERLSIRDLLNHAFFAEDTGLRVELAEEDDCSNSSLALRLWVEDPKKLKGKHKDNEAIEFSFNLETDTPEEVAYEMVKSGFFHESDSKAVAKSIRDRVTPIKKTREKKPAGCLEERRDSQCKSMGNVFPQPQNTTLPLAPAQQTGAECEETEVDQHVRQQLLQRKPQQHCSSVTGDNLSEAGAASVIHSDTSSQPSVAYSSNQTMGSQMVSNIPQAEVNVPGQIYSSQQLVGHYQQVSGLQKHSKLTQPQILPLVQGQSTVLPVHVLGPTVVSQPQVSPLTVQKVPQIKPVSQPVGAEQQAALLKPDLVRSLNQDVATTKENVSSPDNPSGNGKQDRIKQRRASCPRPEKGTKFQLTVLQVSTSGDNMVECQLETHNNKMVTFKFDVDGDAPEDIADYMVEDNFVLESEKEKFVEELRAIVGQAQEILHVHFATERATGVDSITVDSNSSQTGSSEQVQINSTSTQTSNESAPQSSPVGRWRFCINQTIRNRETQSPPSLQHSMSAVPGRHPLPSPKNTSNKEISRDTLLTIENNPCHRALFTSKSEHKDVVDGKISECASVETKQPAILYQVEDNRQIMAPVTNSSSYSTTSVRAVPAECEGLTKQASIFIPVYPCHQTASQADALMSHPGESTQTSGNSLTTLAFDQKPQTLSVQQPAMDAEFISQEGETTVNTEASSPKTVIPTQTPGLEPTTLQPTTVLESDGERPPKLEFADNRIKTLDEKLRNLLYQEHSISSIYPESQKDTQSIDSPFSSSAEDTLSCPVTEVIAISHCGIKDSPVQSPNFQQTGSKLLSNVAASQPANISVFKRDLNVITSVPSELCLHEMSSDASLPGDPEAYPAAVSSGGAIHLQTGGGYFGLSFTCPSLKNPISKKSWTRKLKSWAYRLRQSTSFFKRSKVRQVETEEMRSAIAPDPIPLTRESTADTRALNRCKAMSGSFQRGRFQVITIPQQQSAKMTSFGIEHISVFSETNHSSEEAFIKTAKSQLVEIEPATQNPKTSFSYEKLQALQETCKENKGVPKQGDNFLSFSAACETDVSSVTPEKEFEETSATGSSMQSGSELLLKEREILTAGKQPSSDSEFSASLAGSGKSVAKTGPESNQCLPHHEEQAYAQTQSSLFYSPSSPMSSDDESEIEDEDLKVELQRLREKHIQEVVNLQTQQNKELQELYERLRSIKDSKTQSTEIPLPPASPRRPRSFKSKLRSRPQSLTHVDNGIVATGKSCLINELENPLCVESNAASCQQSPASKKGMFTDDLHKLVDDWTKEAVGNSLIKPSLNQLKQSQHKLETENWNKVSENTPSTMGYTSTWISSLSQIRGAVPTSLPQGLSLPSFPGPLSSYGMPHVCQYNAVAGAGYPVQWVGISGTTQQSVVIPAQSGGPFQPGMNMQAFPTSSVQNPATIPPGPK", "test": "Inhibition of Wnk3 Lys2 labeling site in human Huh-7 cells at 1 uM by KiNativ Profiling analysis relative to control", "type": "cell-based"}, "[19]": {"target": "Glycogen synthase kinase-3 alpha (Homo sapiens) (UniProt P49840)", "sequence (P49840 2-483 limits assumed)": "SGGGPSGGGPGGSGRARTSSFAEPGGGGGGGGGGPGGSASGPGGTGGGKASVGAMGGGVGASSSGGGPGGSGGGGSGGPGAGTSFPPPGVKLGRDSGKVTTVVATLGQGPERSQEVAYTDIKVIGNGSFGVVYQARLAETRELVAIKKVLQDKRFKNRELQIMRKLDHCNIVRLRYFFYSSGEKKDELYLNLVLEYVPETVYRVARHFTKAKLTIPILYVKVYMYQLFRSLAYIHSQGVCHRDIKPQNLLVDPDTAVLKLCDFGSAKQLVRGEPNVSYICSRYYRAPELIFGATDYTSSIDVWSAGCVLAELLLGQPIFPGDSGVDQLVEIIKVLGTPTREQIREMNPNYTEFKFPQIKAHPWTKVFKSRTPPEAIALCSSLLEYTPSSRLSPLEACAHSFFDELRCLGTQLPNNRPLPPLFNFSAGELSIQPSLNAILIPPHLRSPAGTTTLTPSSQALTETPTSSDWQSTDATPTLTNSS", "test": "Inhibition of GSK3A Lys2 labeling site in human Huh-7 cell lysate at 1 uM by KiNativ Profiling analysis relative to control", "type": "subcellular"}, "[20]": {"target": "Calcium/calmodulin-dependent protein kinase type 1 (Homo sapiens) (UniProt Q14012)", "test": "Inhibition of CaMK1a Lys1 labeling site in human Huh-7 cells at 1 uM by KiNativ Profiling analysis relative to control", "type": "cell-based"}},
  "note": "Calls of active or inactive are those of the source. No cut-off for these calls is given here.",
  "data": [
    {"smiles": "CCN1CCN(Cc2ccc(NC(=O)c3ccc(C)c(/C=C/c4cnc5[nH]ccc5c4OC)c3)cc2C(F)(F)F)CC1", "values": [
      {"measurement": "inhibition", "setting": "[1]", "result": 84, "unit": "%"},
      {"measurement": "inhibition", "setting": "[2]", "result": 50.5, "unit": "%"},
      {"measurement": "inhibition", "setting": "[3]", "result": 20, "unit": "%"},
      {"measurement": "inhibition", "setting": "[4]", "result": 28.7, "unit": "%"},
      {"measurement": "residual activity", "setting": "[5]", "result": 0.5, "unit": "%"},
      {"measurement": "inhibition", "setting": "[6]", "result": 34.7, "unit": "%"}
    ]},
    {"smiles": "CCN1CCN(Cc2ccc(NC(=O)c3ccc(C)c(Oc4ccnc5[nH]ccc45)c3)cc2C(F)(F)F)CC1", "values": [
      {"measurement": "inhibition", "setting": "[7]", "result": 84.8, "unit": "%"},
      {"measurement": "inhibition", "setting": "[8]", "result": 5.2, "unit": "%"},
      {"measurement": "inhibition", "setting": "[9]", "result": 52.4, "unit": "%"},
      {"measurement": "inhibition", "setting": "[10]", "result": "inactive"},
      {"measurement": "inhibition", "setting": "[11]", "result": 16.5, "unit": "%"},
      {"measurement": "inhibition", "setting": "[12]", "result": "inactive"},
      {"measurement": "inhibition at 1 µM", "setting": "[13]", "result": -9.2, "unit": "%"},
      {"measurement": "inhibition", "setting": "[14]", "result": 23, "unit": "%"}
    ]},
    {"smiles": "CNc1cc(Oc2cc(C(=O)Nc3cc(N4CCN(C)CC4)cc(C(F)(F)F)c3)ccc2C)ncn1", "values": [
      {"measurement": "inhibition", "setting": "[15]", "result": 68.1, "unit": "%"},
      {"measurement": "inhibition", "setting": "[16]", "result": 2.5, "unit": "%"},
      {"measurement": "inhibition", "setting": "[17]", "result": 20.3, "unit": "%"},
      {"measurement": "inhibition", "setting": "[18]", "result": 15.3, "unit": "%"},
      {"measurement": "inhibition", "setting": "[19]", "result": -5.8, "unit": "%"},
      {"measurement": "inhibition", "setting": "[20]", "result": 3.6, "unit": "%"}
    ]}
  ]
}
